NPY-Y1 antag: NPY-Y1 receptor antagonists, primary screen, cell-based. HEK293-CNG Y1 cells, membrane potential fluorescence; NPY at EC95, then isoproterenol. inhibition, % at 3.6 µM. hit rate 1% among 200,000;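 active = inhibition above the campaign mean inhibition of all tested compounds plus 3 SD, cut at about 20% in these data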;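 note: 0% = DMSO wells given NPY plus isoproterenol and 100% = isoproterenol alone without NPY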
Target sequence (P25929 whole entry, looked up): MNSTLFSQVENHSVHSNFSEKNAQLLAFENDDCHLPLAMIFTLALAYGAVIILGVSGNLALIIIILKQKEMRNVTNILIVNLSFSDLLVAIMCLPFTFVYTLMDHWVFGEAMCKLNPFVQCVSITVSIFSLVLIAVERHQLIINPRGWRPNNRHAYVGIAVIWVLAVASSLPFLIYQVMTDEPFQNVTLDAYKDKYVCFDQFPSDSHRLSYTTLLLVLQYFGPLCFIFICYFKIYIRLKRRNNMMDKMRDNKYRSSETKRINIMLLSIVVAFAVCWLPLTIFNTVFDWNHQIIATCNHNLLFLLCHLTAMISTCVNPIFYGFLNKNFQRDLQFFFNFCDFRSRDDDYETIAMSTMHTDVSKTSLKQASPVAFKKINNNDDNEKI
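System: HEK293 cells with Y1 receptor plus CNG channel / Probe or stimulus: NPY 25 nM then isoproterenol 1 µM plus Ro 20-1724 25 µM / Compound: one concentration, 3.6 µM, in 0.4% DMSO / Schedule: compound incubation 1 h at room temperature, readout 45 min post-stimulation / Measured by: membrane potential fluorescence / Read-out: % inhibition of NPY effect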
NPY-Y2 antag: NPY-Y2 receptor antagonists, primary screen, cell-based. hit rate 0.99% among 140,000. Neuropeptide Y receptor type 2 (Homo sapiens), P49146. inhibition, % at 2.7 µM. NPY-Y2 expressing cells, antagonist mode; in the data active = inhibition above about 17%;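 note: 0% = vehicle with agonist challenge and 100% = reference antagonist with challenge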
EP2 mod: EP2 receptor modulators, cAMP readout, primary screen, cell-based, HTRF cAMP, PGE2 stimulation; Prostaglandin E2 receptor EP2 subtype (Homo sapiens), P43116; EP2-expressing cells, cAMP HTRF FRET, PGE2 co-stimulation; induction, % at 25 µM; hit rate 0.83% among 260,000;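 active = compounds whose cAMP rise, as percent of the full-agonist control response, exceeds 60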;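 note: rat C6 glioma line stably carrying human EP2 under a CMV promoter; the protocol text gives 20 µM as final concentration; 100% = response of wells given 1 µM PGE2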
PGE2 EP2 inh: human EP2 receptor antagonists, primary screen, TR-FRET cAMP, C6 glioma cells | Prostaglandin E2 receptor EP2 subtype (Homo sapiens), P43116 | C6 glioma cells expressing human EP2; cells stimulated with saturating PGE2 | inhibition, % at 25 µM | hit rate 0.52% among 260,000 | AID 1422, 2008;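 active = percent inhibition above 40 after rounding to a whole number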;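 note: rat C6 glioma host cells with rolipram phosphodiesterase inhibitor present; the protocol text gives 20 µM as final concentration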
NPY-Y2 PAM-ag: NPY-Y2 potentiators or agonists, primary screen, cell-based | hit rate 0.45% among 220,000 | activation, % at 3.6 µM | Neuropeptide Y receptor type 2 (Homo sapiens), P49146 | cells expressing NPY-Y2, potentiator/agonist read-out; in the data active = activation above about 27%;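 note: cells stimulated with NPY near EC25 plus isoproterenol at EC100; 0% = vehicle plus submaximal agonist and 100% = vehicle plus saturating agonist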
NPY1 pot ag: NPY-Y1 receptor potentiators or agonists, primary screen, cell-based; Neuropeptide Y receptor type 1 (Homo sapiens), P25929; NPY-Y1 expressing cells, potentiator/agonist activation; activation, % at 3.6 µM; hit rate 0.37% among 220,000; in the data active = activation above about 33%, passing the limit was not always enough;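 note: cells stimulated with NPY at EC10 then isoproterenol at EC100; 0% = low agonist plus stimulus and 100% = saturating agonist plus stimulus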
* marks the source's active call; other numbers are inactive results; nt = no result shown; ! = repeats disagree. Shown are actives, neighbours in structure and some others; about 2.8% of the full set was active somewhere.

SMILES	NPY-Y1 antag	NPY-Y2 antag	EP2 mod	PGE2 EP2 inh	NPY-Y2 PAM-ag	NPY1 pot ag
COc1ccc2[nH]cc(NC(=O)N3CCC(C(N)=O)CC3)c(=O)c2n1	nt	nt	-5	16	nt	nt
COc1cccc(NC(=O)CSc2nc3cc(OC)ccc3cc2C#N)c1	nt	nt	67*	6	nt	nt
C/C(=N\N=C(/N)SC1CC(=O)N(c2ccc(Br)cc2)C1=O)c1cccs1 (configuration not stated)	-8	-4	-26	7	44*	45*
Cc1cccc2cc(C(c3nnnn3Cc3ccccc3)N3CCN(C)CC3)c(=O)[nH]c12 (configuration not stated)	3	1	-11	1	3	19
Cn1c(=O)c2c(nc(NCCNc3nc4c(c(=O)n(C)c(=O)n4C)n3C)n2C)n(C)c1=O	nt	nt	20	45*	nt	nt
COCC(C)n1c(C)cc(C(=O)CSc2nc3ccccc3c(=O)[nH]2)c1C (configuration not stated)	-4	2	62*	7	7	-12
Cc1cc2cc(CN(CCN(C)C)C(=S)Nc3cccc(Cl)c3)c(=O)[nH]c2cc1C	nt	nt	-67	15	nt	nt
O=C(Nc1nccs1)c1cc(-c2ccco2)nc2ccccc12	0	14	28	10	7	3
CCOc1ccc2[nH]c(=O)c(CN(Cc3nnnn3Cc3ccc(F)cc3)CC3CCCO3)cc2c1 (configuration not stated)	nt	nt	-12	8	nt	nt
Nc1c(C(=O)OCC2CCCO2)c2nc3ccccc3nc2n1-c1ccc2c(c1)OCCO2 (configuration not stated)	4	0	-44	80*	-1	8
O=C(COc1ccc(S(=O)(=O)NC2CCCC2)cc1)N1CCCC1	nt	nt	16	14	nt	nt
O=S(=O)(c1cnc(Cl)c(Cl)c1)N1CCCc2ccccc21	-2	3	-16	9	14	-1
O=C(O)c1ccn2c(C(=O)c3ccc(Cl)cc3)c(-c3ccccc3)cc2c1	nt	nt	77*	7	3	-13
CCOc1cc(S(=O)(=O)Nc2ccc(Cl)cn2)ccc1F	9	4	-2	13	-5	-37
Cn1c(N)c(C(=O)COC(=O)CCCc2c[nH]c3ccccc23)c(=O)n(C)c1=O	30*	20*	-13	22	-29	-45
CC(=O)c1c(C)[nH]c(C(=O)Nc2nc(-c3ccc(Cl)cc3)cs2)c1C	0	1	-52	41*	2	0
CC(C)[C@H]1CN(Cc2ccccc2F)CCN1C(=O)c1cnn2cccnc12	nt	nt	-28	nt	nt	nt
Cc1ccc2[nH]c(C)cc(=S)c2c1	4	nt	75*!	13	-30	15
N#Cc1ccccc1Cn1cc(C#N)c2ccccc21	-6	1	3	8	-13	-6
Cc1cc(C)c(S(=O)(=O)Nc2ccc(OCC(=O)O)cc2)c(C)c1	-8	-1	-1	18	51*	47*
CC1(C)Cc2nc3sc4c(NCCN5CCOCC5)ncnc4c3cc2CO1	nt	nt	-27	7	nt	nt
Cc1ccc(S(=O)(=O)Nc2ccc(NC(=O)c3ccc(F)cc3)cc2)cc1	1	nt	-51	2	-2	13
CCn1c(CSCc2ccc(F)cc2)nnc1SCC(=O)Nc1nccs1	nt	nt	-55	16	nt	nt
CCCn1c(=O)c2ccccc2n2c(SCCOc3ccc(Cl)cc3)nnc12	9	13	14	6	-4	-13
COc1ccc(CCNC(=O)c2nc(-c3cccs3)no2)cc1OC	14	nt	-45	11	-15	-4
SMILES	NPY-Y1 antag	NPY-Y2 antag	EP2 mod	PGE2 EP2 inh	NPY-Y2 PAM-ag	NPY1 pot ag
O=C(/C(=C/O)N=Nc1cccc(C(F)(F)F)c1)c1ccccc1	-2	nt	62*	5	21	-2
CCOc1ccc(-c2nnc(SCc3nnc(-c4ccccc4)o3)n2-c2ccccc2F)cc1	26*	19*	-6	13	-13	-23
Cc1cc(Nc2ncc(Cl)cc2Cl)n(-c2ccccc2C)n1	29*	20*	42	8	-1	-12
COc1ccc(NC(=O)/C=N/O)cc1	-6	nt	17	7	8	23
Cn1c(=O)c2[nH]c(CCCCc3nc4ccccc4[nH]3)nc2n(C)c1=O	nt	nt	-1	41*	nt	nt
COc1ccc(CN(Cc2cc3cc(C)cc(C)c3[nH]c2=O)Cc2nnnn2CC2CCCO2)cc1 (configuration not stated)	nt	nt	-4	13	nt	nt
Cc1cc(C)n(-c2nnc(C)n2/N=C/c2cc(Br)ccc2OCc2ccccc2)n1	7	32*	14	9	-15	3
N=c1c2c(ncn1Cc1ccco1)Oc1ccc3ccccc3c1C2c1ccccc1 (configuration not stated)	39*	33*	21	4	5	-11
CCOC(=O)C(C)On1c(-c2ccccc2)nc2ccc([N+](=O)[O-])cc21 (configuration not stated)	2	2	62*	14	-16	-18
O/N=C/c1cc(Br)ccc1OCc1ccc(F)cc1	16	18*	nt	15	-2	-15
COc1ccc(C)cc1N(C(=O)Cc1cccs1)C(C(=O)NC1CCCC1)c1ccc(C)o1 (configuration not stated)	nt	nt	75*	11	nt	nt
CC(C)[C@@H](Cn1nc(C2CC2)ccc1=O)NC(=O)C1(c2ccc(Cl)cc2)CCCC1	nt	nt	20	nt	nt	nt
Cc1ccc(C)c2[nH]c(=O)c(C(c3nnnn3C3CCCC3)N3CCc4ccccc43)cc12 (configuration not stated)	nt	nt	101*	10	nt	nt
O=C1CCC(=O)N1c1nc2n(n1)C(c1ccccc1)C=C(c1ccc(Br)cc1)N2 (configuration not stated)	-6	0	13	9	7	89*
CSc1ncnc2c1ncn2CC(=O)[C@@H]1CC[C@@H]2[C@H]3CCC4=CC(=O)CC[C@@]4(C)[C@@H]3CC[C@]21C	nt	nt	14	64*	nt	nt
N#Cc1c(N2CCCCC2)nc(N2CCCCC2)c2c1CCN(Cc1ccccc1)C2	23*	25*	39	10	-4	-33
Clc1ccc(-c2nc(N3CCCCC3)nc3ccccc23)cc1	2	3	40	13	-4	-10
NC(=O)Cn1cc(C(=O)C2CCCCC2)c2ccccc21	nt	nt	-21	9	nt	nt
COc1cccc(CSc2nnc(-c3c[nH]c4ccccc34)o2)c1	nt	nt	-36	9	nt	nt
COc1cccc(OCC(O)CN2CCC(CN3C(=O)c4cccc5cccc(c45)C3=O)CC2)c1 (configuration not stated)	3	nt	-67	12	43*	52*
COc1ccc(C(CC(=O)O)NC(=O)c2ccccc2)cc1OC (configuration not stated)	2	-2	-5	10	4	-1
CCC(C)(C)NC(=O)C(c1ccc(C)cc1)N(Cc1ccco1)C(=O)Cn1nnc2ccccc21 (configuration not stated)	25*	61*	38	20	-22	-122
Cc1cccc(OCCn2c(-c3ccco3)nc3ccccc32)c1	26*	20*	19	6	-11	-50
NC(=O)c1ccccc1NC(=O)CN1CCC(O)(c2ccc(F)cc2)CC1	nt	nt	-13	nt	nt	nt

From PubChem
